Data published in ChEMBL document CHEMBL5260840 (J Med Chem, 2019).
Activity calls are given as the source filed them. The calls are words filed in the database; no cut-off is given here.

Columns and labels:
Format in all cases: cell-based
[1] = target: T1, von Hippel-Lindau disease tumor suppressor/Bromodomain-containing protein 7 (Homo sapiens) (UniProt Q9NPI1+P40337); experiment: PROTAC activity at VHL/BRD7 in human Ri-1 cells assessed as BRD7 protein degradation at 100 nM incubated for 4 hrs by MS proteomics analysis
[2] = target: T2, von Hippel-Lindau disease tumor suppressor/Bromodomain-containing protein 9 (Homo sapiens) (UniProt Q9H8M2+P40337); experiment: PROTAC activity at VHL/BRD9 in human Ri-1 cells assessed as BRD9 protein degradation at 100 nM incubated for 4 hrs by MS proteomics analysis
Method in brief: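 RI-1 cells treated in triplicate with compound (100 nM) or DMSO for 4 h; whole-cell proteome quantified by MS (6273 proteins), fold change versus control with t-test P-values.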

[3] = target: T2, von Hippel-Lindau disease tumor suppressor/Bromodomain-containing protein 9 (Homo sapiens); experiment: PROTAC activity at VHL/BRD9 in human Ri-1 cells assessed as BRD9 protein degradation at 100 nM incubated for 4 hrs by Western blot analysis
Method in brief: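 Ri-1 cells exposed to compound for the stated time before harvest; BRD9, BRD7 and β-actin measured by Western blot, band intensities quantified and set against DMSO-treated control.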

[4] = target: T1, von Hippel-Lindau disease tumor suppressor/Bromodomain-containing protein 7 (Homo sapiens); experiment: PROTAC activity at VHL/BRD7 in human Ri-1 cells assessed as BRD7 protein degradation at 100 nM incubated for 4 hrs by Western blot analysis
[5] = target: T1, von Hippel-Lindau disease tumor suppressor/Bromodomain-containing protein 7 (Homo sapiens); experiment: PROTAC activity at VHL/BRD7 in human HeLa cells assessed as protein degradation at 1 uM incubated for 4 hrs by Western blot analysis relative to control
[6] = target: T1, von Hippel-Lindau disease tumor suppressor/Bromodomain-containing protein 7 (Homo sapiens); experiment: PROTAC activity at VHL/BRD7 in human HeLa cells assessed as remaining BRD7 protein level at 1 uM incubated for 4 hrs by Western blot analysis relative to control
[7] = target: T2, von Hippel-Lindau disease tumor suppressor/Bromodomain-containing protein 9 (Homo sapiens); experiment: PROTAC activity at VHL/BRD9 in human HeLa cells assessed as protein degradation at 1 uM incubated for 4 hrs by Western blot analysis relative to control
Method in brief: (§1)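 HeLa cells treated with compound for the stated time before harvest; BRD9, BRD7 and β-actin detected by Western blot with β-actin loading control; band intensities quantified.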

[8] = target: T1, von Hippel-Lindau disease tumor suppressor/Bromodomain-containing protein 7 (Homo sapiens); experiment: PROTAC activity at VHL/BRD7 in human HeLa cells assessed as remaining BRD7 protein level at 1 uM incubated for 16 hrs by Western blot analysis relative to control
[9] = target: T1, von Hippel-Lindau disease tumor suppressor/Bromodomain-containing protein 7 (Homo sapiens); experiment: PROTAC activity at VHL/BRD7 in human HeLa cells assessed as protein degradation at 1 uM incubated for 16 hrs by Western blot analysis relative to control
[10] = target: T2, von Hippel-Lindau disease tumor suppressor/Bromodomain-containing protein 9 (Homo sapiens); experiment: PROTAC activity at VHL/BRD9 in human HeLa cells assessed as remaining BRD9 protein level at 1 uM incubated for 16 hrs by Western blot analysis relative to control; method in brief: as §1
[11] = target: T2, von Hippel-Lindau disease tumor suppressor/Bromodomain-containing protein 9 (Homo sapiens); experiment: PROTAC activity at VHL/BRD9 in human HeLa cells assessed as protein degradation at 1 uM incubated for 16 hrs by Western blot analysis relative to control; method in brief: as §1
[12] = target: T3, DDB1- and CUL4-associated factor 15/Bromodomain-containing protein 7 (Homo sapiens) (UniProt Q9NPI1+Q66K64); experiment: PROTAC activity at DCAF15/BRD7 in human HeLa cells assessed as remaining BRD7 protein level at 1 uM incubated for 16 hrs by Western blot analysis relative to control
[13] = target: T4, DDB1- and CUL4-associated factor 15/Bromodomain-containing protein 9 (Homo sapiens) (UniProt Q9H8M2+Q66K64); experiment: PROTAC activity at DCAF15/BRD9 in human HeLa cells assessed as remaining BRD9 protein level at 1 uM incubated for 4 hrs by Western blot analysis relative to control
[14] = target: T4, DDB1- and CUL4-associated factor 15/Bromodomain-containing protein 9 (Homo sapiens); experiment: PROTAC activity at DCAF15/BRD9 in human HeLa cells assessed as remaining BRD9 protein level at 1 uM incubated for 16 hrs by Western blot analysis relative to control
[15] = target: T3, DDB1- and CUL4-associated factor 15/Bromodomain-containing protein 7 (Homo sapiens); experiment: PROTAC activity at DCAF15/BRD7 in human HeLa cells assessed as remaining BRD7 protein level at 1 uM incubated for 4 hrs by Western blot analysis relative to control

T1 sequence (P40337 whole entry, looked up): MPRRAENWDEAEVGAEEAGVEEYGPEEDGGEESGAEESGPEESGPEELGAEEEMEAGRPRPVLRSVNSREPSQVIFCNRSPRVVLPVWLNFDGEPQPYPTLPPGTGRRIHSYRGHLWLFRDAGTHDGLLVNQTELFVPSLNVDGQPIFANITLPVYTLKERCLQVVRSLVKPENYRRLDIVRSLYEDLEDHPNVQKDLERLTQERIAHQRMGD
T1 sequence (Q9NPI1 whole entry, looked up): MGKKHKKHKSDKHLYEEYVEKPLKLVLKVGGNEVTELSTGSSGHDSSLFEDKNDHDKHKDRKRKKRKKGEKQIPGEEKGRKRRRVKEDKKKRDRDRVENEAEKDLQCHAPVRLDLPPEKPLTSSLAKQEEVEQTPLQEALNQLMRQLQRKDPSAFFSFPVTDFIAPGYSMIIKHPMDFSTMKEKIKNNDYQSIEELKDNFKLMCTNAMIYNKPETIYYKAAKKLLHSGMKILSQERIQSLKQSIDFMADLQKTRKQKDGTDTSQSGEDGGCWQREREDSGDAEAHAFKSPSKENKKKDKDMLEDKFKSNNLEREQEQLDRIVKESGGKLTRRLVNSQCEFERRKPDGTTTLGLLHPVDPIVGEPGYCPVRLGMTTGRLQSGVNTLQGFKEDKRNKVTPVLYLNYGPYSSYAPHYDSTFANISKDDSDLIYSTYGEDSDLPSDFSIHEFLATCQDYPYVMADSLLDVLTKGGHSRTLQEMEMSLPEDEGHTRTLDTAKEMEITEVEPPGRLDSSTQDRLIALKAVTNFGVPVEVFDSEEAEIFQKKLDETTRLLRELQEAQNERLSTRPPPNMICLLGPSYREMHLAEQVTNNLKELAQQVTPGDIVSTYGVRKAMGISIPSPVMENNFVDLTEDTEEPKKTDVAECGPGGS
T2 sequence (P40337 whole entry, looked up): as the sequence (P40337 whole entry, looked up) above
T2 sequence (Q9H8M2 whole entry, looked up): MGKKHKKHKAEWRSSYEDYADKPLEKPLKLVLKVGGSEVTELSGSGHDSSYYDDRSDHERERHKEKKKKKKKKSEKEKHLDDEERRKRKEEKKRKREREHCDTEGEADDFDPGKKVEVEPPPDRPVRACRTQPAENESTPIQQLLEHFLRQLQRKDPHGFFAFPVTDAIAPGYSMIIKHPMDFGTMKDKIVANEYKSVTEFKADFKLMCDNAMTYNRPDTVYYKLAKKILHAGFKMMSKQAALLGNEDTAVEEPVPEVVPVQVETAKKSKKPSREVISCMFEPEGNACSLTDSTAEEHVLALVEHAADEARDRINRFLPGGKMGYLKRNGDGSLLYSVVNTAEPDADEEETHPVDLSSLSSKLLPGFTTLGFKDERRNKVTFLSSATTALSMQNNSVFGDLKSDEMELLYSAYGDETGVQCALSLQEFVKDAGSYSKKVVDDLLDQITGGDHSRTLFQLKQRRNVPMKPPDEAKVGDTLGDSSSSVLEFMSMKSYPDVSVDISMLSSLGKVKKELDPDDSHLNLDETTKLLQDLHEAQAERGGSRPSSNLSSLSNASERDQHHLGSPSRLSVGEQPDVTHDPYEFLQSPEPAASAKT
T3 sequence (Q66K64 whole entry, looked up): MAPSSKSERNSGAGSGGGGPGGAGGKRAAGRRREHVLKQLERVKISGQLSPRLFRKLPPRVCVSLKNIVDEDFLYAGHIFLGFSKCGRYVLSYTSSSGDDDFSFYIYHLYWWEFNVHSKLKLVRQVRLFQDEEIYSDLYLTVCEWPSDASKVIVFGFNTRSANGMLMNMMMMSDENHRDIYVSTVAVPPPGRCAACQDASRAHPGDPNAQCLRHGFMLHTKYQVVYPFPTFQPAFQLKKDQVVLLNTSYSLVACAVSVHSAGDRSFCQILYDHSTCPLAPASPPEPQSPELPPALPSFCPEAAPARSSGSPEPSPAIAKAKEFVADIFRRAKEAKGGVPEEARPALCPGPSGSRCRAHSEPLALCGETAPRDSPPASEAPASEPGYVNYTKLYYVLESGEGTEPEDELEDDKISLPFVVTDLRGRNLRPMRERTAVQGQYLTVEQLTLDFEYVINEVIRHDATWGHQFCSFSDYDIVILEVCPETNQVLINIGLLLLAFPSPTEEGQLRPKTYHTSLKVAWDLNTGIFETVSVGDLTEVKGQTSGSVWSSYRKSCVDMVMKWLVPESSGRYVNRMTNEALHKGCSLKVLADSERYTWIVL
T3 sequence (Q9NPI1 whole entry, looked up): as the sequence (Q9NPI1 whole entry, looked up) above
T4 sequence (Q66K64 whole entry, looked up): as the sequence (Q66K64 whole entry, looked up) above
T4 sequence (Q9H8M2 whole entry, looked up): as the sequence (Q9H8M2 whole entry, looked up) above

COc1cc(-c2cn(C)c(=O)c3cnccc23)cc(OC)c1CN1CCN(CCCCCOc2cc(-c3scnc3C)ccc2CNC(=O)[C@@H]2C[C@H](O)CN2C(=O)[C@@H](NC(=O)C2(F)CC2)C(C)(C)C)CC1
Activity [1]: inactive | Activity [2]: inactive | Activity [3]: inactive | Activity [4]: inactive

COc1cc(-c2cn(C)c(=O)c3cnccc23)cc(OC)c1CN1CCN(CCOCCOCCOCCOCC(=O)N[C@H](C(=O)N2C[C@H](O)C[C@H]2C(=O)NCc2ccc(-c3scnc3C)cc2)C(C)(C)C)CC1
Activity [5]: 20% | Activity [6]: 81% | Activity [7]: 20% | Activity [8]: 73% | Activity [9]: 30% | Activity [10]: 78% | Activity [11]: 30%

COc1cc(-c2cn(C)c(=O)c3cnccc23)cc(OC)c1CN1CCN(CCOCCOCC(=O)NCc2ccc(S(=O)(=O)Nc3cccc4c(Cl)c[nH]c34)cc2)CC1
Activity [12]: 86% | Activity [13]: 125% | Activity [14]: 81% | Activity [15]: 101%
